Among the data in ChEMBL document CHEMBL5113456, “2-Aminopyridines with a shortened amino sidechain as potent, selective, and highly permeable human neuronal nitric oxide synthase inhibitors” (Bioorg Med Chem, 2022) are Ki and Papp values, retold here.

What is called Ki is a dissociation constant, usually derived from enzyme kinetics or from competition with a known ligand.

The target of data set [1] is Nitric oxide synthase 1 (Rattus norvegicus, UniProt P29476).
Data set [2] concerns the target Nitric oxide synthase, inducible (Homo sapiens, UniProt P35228). As to the kind of experiment: Inhibition of human iNOS using L-arginine as substrate assessed as reduction in NO production in the presence of NADPH by NO-hemoglobin capture assay. Put shortly: (§1)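 Ki was obtained from IC50 by the Cheng–Prusoff equation. […] Enzyme was purified human NOS isoform. Assay buffer was 100 mM HEPES, 10% glycerol, pH 7.4–7.5, and stock buffer was 100 mM HEPES, pH 7.4–7.5. Plate reader syringe lines were equilibrated with assay buffer before the run.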

A further data set deals with T1, Nitric oxide synthase 3 (Homo sapiens, UniProt P29474).
T1 sequence (P29474 whole entry): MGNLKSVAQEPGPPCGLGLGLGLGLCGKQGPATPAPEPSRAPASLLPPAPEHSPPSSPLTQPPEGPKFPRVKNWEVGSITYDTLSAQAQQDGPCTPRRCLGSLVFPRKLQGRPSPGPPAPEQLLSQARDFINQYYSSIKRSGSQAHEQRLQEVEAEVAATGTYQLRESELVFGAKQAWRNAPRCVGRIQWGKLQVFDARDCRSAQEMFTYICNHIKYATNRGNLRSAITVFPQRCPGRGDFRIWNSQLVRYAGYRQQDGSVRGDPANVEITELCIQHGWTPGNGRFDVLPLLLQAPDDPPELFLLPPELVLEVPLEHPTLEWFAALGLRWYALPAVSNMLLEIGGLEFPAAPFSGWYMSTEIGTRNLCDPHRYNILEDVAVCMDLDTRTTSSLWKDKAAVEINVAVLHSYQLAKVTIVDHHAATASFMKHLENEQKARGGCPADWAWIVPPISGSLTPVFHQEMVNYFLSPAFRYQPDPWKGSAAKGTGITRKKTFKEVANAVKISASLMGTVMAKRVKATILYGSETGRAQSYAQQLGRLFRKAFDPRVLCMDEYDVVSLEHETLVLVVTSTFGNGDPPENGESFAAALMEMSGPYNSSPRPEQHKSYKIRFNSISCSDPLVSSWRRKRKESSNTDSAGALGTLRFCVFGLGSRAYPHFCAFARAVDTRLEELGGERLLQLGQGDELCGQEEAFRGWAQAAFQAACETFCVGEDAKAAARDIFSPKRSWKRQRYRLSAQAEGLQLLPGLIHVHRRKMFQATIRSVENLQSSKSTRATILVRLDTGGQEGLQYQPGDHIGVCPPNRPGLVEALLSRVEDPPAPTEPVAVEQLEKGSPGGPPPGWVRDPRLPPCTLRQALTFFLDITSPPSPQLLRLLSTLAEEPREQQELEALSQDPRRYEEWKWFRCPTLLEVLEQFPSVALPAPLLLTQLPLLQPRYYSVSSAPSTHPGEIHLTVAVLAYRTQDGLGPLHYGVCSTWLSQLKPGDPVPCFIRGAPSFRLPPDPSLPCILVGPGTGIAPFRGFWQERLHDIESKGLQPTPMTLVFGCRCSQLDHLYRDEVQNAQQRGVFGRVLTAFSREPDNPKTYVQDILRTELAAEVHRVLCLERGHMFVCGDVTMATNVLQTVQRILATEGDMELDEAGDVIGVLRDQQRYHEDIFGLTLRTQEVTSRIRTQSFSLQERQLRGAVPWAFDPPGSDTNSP
Put plainly: Inhibition of human eNOS using L-arginine as substrate assessed as reduction in NO production in the presence of NADPH by NO-hemoglobin capture assay. Put shortly: as §1

A short description of data set [3]: Effective permeability of compound in PBS buffer at pH 7.4 at 200 uM incubated for 17 hrs by PAMPA-BBB assay. It counts as ADME. The following applies: read-out: Peff. A general note: The PAMPA barrier holds no transporters, so it reflects passive diffusion.
Data set [4] addresses Nitric oxide synthase 1 (Homo sapiens, UniProt P29475).

Sequence of Nitric oxide synthase, inducible (P35228 whole entry, canonical isoform): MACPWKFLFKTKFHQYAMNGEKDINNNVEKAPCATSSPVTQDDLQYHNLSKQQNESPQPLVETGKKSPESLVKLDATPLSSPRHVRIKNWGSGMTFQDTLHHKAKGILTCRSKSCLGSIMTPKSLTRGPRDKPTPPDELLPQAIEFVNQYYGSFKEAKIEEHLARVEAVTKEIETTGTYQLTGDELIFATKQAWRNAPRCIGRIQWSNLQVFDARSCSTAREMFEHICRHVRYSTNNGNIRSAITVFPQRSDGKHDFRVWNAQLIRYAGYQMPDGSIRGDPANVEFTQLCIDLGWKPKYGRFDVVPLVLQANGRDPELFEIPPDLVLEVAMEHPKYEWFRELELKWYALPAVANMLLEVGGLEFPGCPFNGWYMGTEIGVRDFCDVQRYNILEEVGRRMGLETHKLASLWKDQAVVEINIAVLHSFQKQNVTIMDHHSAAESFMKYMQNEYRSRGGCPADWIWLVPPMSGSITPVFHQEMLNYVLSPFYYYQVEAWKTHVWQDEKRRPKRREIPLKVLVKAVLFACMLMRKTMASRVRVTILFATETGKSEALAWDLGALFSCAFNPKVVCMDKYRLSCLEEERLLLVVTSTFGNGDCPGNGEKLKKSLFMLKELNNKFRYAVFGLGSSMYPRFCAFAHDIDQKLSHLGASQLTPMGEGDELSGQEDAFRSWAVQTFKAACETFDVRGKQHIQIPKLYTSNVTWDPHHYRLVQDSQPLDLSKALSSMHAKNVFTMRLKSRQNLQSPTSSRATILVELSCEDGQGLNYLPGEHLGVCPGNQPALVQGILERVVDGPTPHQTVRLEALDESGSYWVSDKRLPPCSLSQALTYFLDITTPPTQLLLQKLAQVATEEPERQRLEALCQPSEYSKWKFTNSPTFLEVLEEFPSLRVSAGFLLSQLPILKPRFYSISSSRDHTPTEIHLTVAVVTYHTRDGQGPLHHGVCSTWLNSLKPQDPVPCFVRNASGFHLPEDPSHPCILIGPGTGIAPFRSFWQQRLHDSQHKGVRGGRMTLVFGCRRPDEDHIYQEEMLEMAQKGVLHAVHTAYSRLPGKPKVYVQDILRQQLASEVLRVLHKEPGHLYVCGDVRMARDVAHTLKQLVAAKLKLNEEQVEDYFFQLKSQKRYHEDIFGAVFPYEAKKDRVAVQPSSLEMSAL
Sequence of Nitric oxide synthase 1 (Rattus norvegicus, UniProt P29476) (P29476 whole entry, canonical isoform): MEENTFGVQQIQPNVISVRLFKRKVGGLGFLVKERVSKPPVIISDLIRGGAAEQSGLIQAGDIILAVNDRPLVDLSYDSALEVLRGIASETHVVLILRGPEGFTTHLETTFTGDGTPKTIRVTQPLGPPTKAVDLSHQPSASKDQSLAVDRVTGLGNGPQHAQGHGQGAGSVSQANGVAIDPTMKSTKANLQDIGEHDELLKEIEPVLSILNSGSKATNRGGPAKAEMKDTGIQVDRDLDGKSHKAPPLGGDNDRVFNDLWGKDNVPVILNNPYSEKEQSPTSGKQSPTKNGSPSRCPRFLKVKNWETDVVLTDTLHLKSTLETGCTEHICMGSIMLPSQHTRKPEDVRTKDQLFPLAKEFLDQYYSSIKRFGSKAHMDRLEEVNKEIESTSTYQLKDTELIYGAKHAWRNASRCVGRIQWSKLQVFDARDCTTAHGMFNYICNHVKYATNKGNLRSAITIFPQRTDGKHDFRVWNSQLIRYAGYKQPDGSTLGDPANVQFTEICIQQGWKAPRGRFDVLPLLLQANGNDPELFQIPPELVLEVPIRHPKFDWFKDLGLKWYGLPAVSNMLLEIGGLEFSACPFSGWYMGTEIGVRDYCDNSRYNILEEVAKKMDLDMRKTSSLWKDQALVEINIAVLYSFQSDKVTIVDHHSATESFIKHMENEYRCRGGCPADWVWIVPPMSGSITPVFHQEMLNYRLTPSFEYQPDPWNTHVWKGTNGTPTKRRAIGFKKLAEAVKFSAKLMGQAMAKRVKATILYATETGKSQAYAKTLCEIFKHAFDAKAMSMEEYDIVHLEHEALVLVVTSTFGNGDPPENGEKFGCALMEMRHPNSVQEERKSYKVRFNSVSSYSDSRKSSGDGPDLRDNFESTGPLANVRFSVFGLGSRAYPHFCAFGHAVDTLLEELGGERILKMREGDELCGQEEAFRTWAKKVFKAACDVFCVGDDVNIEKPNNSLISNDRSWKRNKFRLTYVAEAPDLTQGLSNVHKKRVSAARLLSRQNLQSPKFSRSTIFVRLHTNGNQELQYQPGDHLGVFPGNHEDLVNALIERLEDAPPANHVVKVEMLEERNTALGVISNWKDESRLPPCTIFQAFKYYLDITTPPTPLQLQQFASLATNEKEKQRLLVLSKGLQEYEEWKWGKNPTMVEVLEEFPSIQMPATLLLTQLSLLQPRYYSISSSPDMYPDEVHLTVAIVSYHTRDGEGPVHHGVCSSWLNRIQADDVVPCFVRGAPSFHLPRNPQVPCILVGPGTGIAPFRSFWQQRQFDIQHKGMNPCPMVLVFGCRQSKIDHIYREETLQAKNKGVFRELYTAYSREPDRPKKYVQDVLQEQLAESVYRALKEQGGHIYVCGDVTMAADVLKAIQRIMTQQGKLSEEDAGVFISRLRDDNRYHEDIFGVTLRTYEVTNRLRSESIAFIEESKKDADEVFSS
Sequence of Nitric oxide synthase 1 (Homo sapiens, UniProt P29475) (P29475 whole entry): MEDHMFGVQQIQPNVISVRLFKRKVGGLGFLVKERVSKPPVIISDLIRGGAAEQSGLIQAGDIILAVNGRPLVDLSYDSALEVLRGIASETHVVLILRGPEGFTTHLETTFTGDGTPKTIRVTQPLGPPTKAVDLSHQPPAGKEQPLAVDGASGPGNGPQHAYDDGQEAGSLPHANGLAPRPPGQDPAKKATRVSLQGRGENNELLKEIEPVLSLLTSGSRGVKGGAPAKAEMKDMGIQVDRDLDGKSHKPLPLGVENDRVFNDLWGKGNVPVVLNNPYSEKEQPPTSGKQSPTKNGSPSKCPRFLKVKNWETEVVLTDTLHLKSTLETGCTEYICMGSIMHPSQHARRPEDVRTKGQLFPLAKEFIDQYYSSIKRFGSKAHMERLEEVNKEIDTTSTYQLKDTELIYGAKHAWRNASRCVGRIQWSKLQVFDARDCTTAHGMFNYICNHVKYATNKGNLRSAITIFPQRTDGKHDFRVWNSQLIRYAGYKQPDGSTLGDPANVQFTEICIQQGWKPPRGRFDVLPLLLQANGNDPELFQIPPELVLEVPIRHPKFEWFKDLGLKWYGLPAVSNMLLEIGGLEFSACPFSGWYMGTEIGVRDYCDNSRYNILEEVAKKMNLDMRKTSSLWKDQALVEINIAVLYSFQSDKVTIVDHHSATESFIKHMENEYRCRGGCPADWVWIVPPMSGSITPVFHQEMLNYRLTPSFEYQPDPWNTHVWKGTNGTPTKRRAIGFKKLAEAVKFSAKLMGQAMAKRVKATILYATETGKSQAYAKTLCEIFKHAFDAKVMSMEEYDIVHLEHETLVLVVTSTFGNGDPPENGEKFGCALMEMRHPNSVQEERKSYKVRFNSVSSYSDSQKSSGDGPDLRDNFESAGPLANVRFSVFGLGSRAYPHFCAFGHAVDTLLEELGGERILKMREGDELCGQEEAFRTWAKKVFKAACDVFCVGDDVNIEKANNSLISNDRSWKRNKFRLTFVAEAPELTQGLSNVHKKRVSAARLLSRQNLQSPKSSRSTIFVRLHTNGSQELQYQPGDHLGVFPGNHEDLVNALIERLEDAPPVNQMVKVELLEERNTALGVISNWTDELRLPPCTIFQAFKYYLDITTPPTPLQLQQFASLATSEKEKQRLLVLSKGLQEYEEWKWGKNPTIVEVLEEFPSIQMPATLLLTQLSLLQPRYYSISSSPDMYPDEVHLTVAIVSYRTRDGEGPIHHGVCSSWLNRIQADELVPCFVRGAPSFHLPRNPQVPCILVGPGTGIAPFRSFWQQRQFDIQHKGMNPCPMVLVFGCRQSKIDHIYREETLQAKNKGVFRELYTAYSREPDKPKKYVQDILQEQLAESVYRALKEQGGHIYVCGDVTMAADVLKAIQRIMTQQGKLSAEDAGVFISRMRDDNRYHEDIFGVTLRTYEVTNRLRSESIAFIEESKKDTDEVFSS

On to `Cc1cc(N)nc(CCCN2CC(F)(F)C2)c1`, for which the Ki at Nitric oxide synthase 1 [1] turned out to be 0.095 µM; in data set [2], 4.36 µM; at Nitric oxide synthase 3 it was 6.27 µM; at Nitric oxide synthase 1 [4], 0.149 µM. Moreover, in data set [3], the Papp at 17 h, 200 µM was found to be 17.5 ×10⁻⁶ cm/s.
In the case of `Cc1cc(N)nc(C#CCCN(C)C)c1`, the Ki is 0.242 µM at Nitric oxide synthase 1 [1], 29.8 µM in data set [2], 70.5 µM at Nitric oxide synthase 3 and 0.327 µM on Nitric oxide synthase 1 [4]. Besides, the Papp at 17 h, 200 µM in data set [3] was 4.7 ×10⁻⁶ cm/s.
The corresponding values for `Cc1cc(N)nc(C#CCN2CCC(F)(F)CC2)c1` are 1.59 µM, 27.4 µM, 18.9 µM, 1.43 µM and 21.1 ×10⁻⁶ cm/s.
Take `Cc1cc(N)nc(CCCN2CCN(C)CC2)c1`: the Ki on Nitric oxide synthase 1 [1] turned out to be 0.056 µM; on Nitric oxide synthase 3, 12.5 µM. Also, the Papp at 17 h, 200 µM in data set [3] was found to be 2.2 ×10⁻⁶ cm/s.
For the compound `CNCCCc1cc(C)cc(N)n1`, the Ki at Nitric oxide synthase 3 came to 1.47 µM. In addition, the Papp at 17 h, 200 µM in data set [3] came to 0.96 ×10⁻⁶ cm/s.
`Cc1cc(N)nc(CCCN2CCC(F)(F)CC2)c1`: the Ki on Nitric oxide synthase 1 [1] was found to be 0.046 µM; in data set [2], 6.48 µM; on Nitric oxide synthase 3, 18.6 µM; on Nitric oxide synthase 1 [4], 0.048 µM. Moreover, in data set [3], the Papp at 17 h, 200 µM was determined as 17.3 ×10⁻⁶ cm/s.
Turning to `Cc1cc(N)nc(CCCCN(C)C)c1`, the figures for the Ki (in data set [2]; on Nitric oxide synthase 3) were 7.67 µM and 7.35 µM, respectively. Further, the Papp at 17 h, 200 µM in data set [3] came out at 2.3 ×10⁻⁶ cm/s.
Take `CNCC#Cc1cc(C)cc(N)n1`: the Ki on Nitric oxide synthase 3 came out at 1.92 µM. For the same compound, the Papp at 17 h, 200 µM in data set [3] turned out to be 4.7 ×10⁻⁶ cm/s.
The corresponding values for `Cc1cc(N)nc(CCCN(C)C)c1` are 3.66 µM and 2 ×10⁻⁶ cm/s.
For the compound `Cc1cc(N)nc(C#CCN2CC(F)(F)C2)c1`, the Ki at Nitric oxide synthase 1 [1] was determined as 0.465 µM; in data set [2] it was 11.1 µM; at Nitric oxide synthase 3, 5.13 µM; on Nitric oxide synthase 1 [4], 0.488 µM. In data set [3], the Papp at 17 h, 200 µM came out at 19.6 ×10⁻⁶ cm/s.
In the case of `Cc1cc(N)nc(C#CCN2CCN(C)CC2)c1`, the Ki at Nitric oxide synthase 3 came out at 43.8 µM. Moreover, the Papp at 17 h, 200 µM in data set [3] is 3.2 ×10⁻⁶ cm/s.
